pEC50: −log10 of the molar value. Active and inactive are the calls of the source. No cut-off for these calls is given here.
Columns and labels:
[1] = tested on: Human alphaherpesvirus 1; assay: Antiviral activity against HSV1 KOS ATCC VR1493 infected in human iPSC cells assessed as reduction in EGFP-positive cells at 10 uM treated at 2 hrs post infection measured 24 hrs post infection by flow cytometric analysis relative to control; type: functional
Summary of the method: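 Human iPSC-derived neurons infected with engineered EGFP HSV-1 at MOI 0.3 and treated with 10 μM at 2 hpi (DMSO vehicle). Percentage of EGFP+ cells measured by flow cytometry at 24 hpi relative to untreated infected cultures. Average of three independent experiments, SD.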

[2] = tested on: Human alphaherpesvirus 1; assay: Antiviral activity against HSV1 KOS ATCC VR1493 infected in African green monkey Vero cells assessed as reduction in EGFP-positive cells at 10 uM treated at 2 hrs post infection measured 24 hrs post infection by flow cytometric analysis relative to control; type: functional
Summary of the method: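 Vero cells infected with EGFP-expressing HSV-1 at MOI 1, then given medium with 10 μM test agent (DMSO vehicle) at 2 hpi. Percentage of EGFP+ cells read by flow cytometry at 24 hpi against untreated infected cultures. Mean of three independent experiments, SD.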

[3] = tested on: Human alphaherpesvirus 1; assay: Antiviral activity against HSV1 KOS ATCC VR1493 infected in human iPSC cells assessed as viral DNA replication at 10 uM measured 24 hrs post infection by FISH analysis; type: functional, organism-based
Summary of the method: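 HSV-1-infected iPSC-neurons (MOI 0.3), treated with 10 μM at 2 hpi. Fluorescent in situ hybridisation with HSV-1 DNA probe to detect viral DNA replication at 24 hpi.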

[4] = tested on: Human alphaherpesvirus 1; assay: Antiviral activity against HSV1 KOS ATCC VR1493 infected in human iPSC cells assessed as reduction in virus yield at 10 uM treated at 2 hrs post infection measured 48 hrs post infection by flow cytometric analysis relative to control; type: functional, organism-based
[5] = tested on: Human alphaherpesvirus 1; assay: Antiviral activity against HSV1 KOS ATCC VR1493 infected in African green monkey Vero cells assessed as reduction in virus yield at 10 uM treated at 2 hrs post infection measured 48 hrs post infection by flow cytometric analysis relative to control; type: functional, organism-based
[6] = tested on: Human alphaherpesvirus 1; assay: Induction of sodium butyrate-induced reactivation of HSV1 KOS ATCC VR1493 infected in human iPSC cells assessed as decrease in EGFP MFI at 10 uM measured after 5 days of withdrawal in presence of IFN-alpha relative to 5BVdU/IFN-alpha-treated cells; type: functional
[7] = tested on: Human alphaherpesvirus 1; assay: Induction of sodium butyrate-induced reactivation of HSV1 KOS ATCC VR1493 infected in human iPSC cells assessed as increase in EGFP-positive cells at 10 uM measured after 5 days of withdrawal in presence of IFN-alpha by flow cytometric analysis relative to 5BVdU/[…]-treated cells; type: functional
[8] = Cytotoxicity against human ARPE19 cells assessed as cell viability at 0.1 to 50 uM after 24 to 48 hrs by live/dead fixable viability dye-based flow cytometric analysis; conditions: arpe-19, 50 µM
[9] = tested on: Human alphaherpesvirus 3; assay: Antiviral activity against VZV infected in human ARPE19 cells treated at 2 hrs post infection measured 48 hrs post infection by luciferase assay; type: functional, organism-based; conditions: Human alphaherpesvirus 3, ARPE-19
Summary of the method: (§1)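 ARPE-19 retinal pigment epithelial cells infected with VZV carrying luciferase under the late ORF9 promoter at 1000 PFU/well. Compound added 2 hpi. Luciferase counts per second read at 48 hpi.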

[10] = Cytotoxicity against human iPSC cells assessed as cell viability at 0.1 to 50 uM after 24 to 48 hrs by live/dead fixable viability dye-based flow cytometric analysis
Summary of the method: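 Viability of iPSC-neurons exposed to test agent over 100 nM to 50 μM.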

[11] = tested on: Human alphaherpesvirus 1; assay: Antiviral activity against HSV1 KOS ATCC VR1493 infected in human iPSC cells assessed as reduction in viral DNA copy at 10 uM measured 24 hrs post infection by RT-qPCR analysis relative to control; type: functional
Summary of the method: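 iPSC-neurons infected with HSV-1 (MOI 0.3) and treated with 10 μM at 2 hpi. DNA extracted at 24 hpi. Viral DNA copy number measured by qPCR relative to infected untreated cells.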

[12] = tested on: Human alphaherpesvirus 1; assay: Induction of sodium butyrate-induced reactivation of HSV1 KOS ATCC VR1493 infected in human iPSC cells assessed as decrease in EGFP/RFP MFI at 10 uM measured after 5 days of withdrawal in presence of IFN-alpha relative to 5BVdU/IFN-alpha-treated cells; type: functional, organism-based
[13] = tested on: Human alphaherpesvirus 3; assay: Antiviral activity against VZV infected in human ARPE19 cells at 10 uM treated at 2 hrs post infection measured 48 hrs post infection by luciferase assay relative to control; type: functional; summary of the method: as §1
[14] = tested on: Human alphaherpesvirus 1; assay: Antiviral activity against HSV1 KOS ATCC VR1493 infected in human iPSC-derived neurons assessed as reduction in EGFP-positive cells treated at 2 hrs post infection measured 24 hrs post infection by flow cytometric analysis; conditions: Human alphaherpesvirus 1, KOS ATCC VR1493, iPSC-derived neurons
[15] = tested on: Human alphaherpesvirus 1; assay: Induction of sodium butyrate-induced reactivation of HSV1 KOS ATCC VR1493 infected in human iPSC cells assessed as reduction in EGFP/RFP-positive cells at 10 uM measured after 5 days of withdrawal by flow cytometric analysis relative to 5BVdU/[…]-treated cells; type: functional, organism-based
[16] = tested on: Human alphaherpesvirus 1; assay: Induction of sodium butyrate-induced reactivation of HSV1 KOS ATCC VR1493 infected in human iPSC cells assessed as decrease in EGFP/RFP MFI at 10 uM measured after 5 days of withdrawal relative to 5BVdU/IFN-alpha-treated cells; type: functional, organism-based
[17] = tested on: Human alphaherpesvirus 1; assay: Antiviral activity against HSV1 KOS ATCC VR1493 infected in human iPSC cells assessed as reduction in expression of ICP4 at 10 uM measured 24 hrs post infection by western blot analysis; type: functional, organism-based
[18] = tested on: Human alphaherpesvirus 1; assay: Induction of sodium butyrate-induced reactivation of HSV1 KOS ATCC VR1493 infected in human iPSC cells assessed as increase in EGFP-positive cells at 10 uM measured after 5 days of withdrawal by flow cytometric analysis relative to 5BVdU/IFN-alpha-treated cells; type: functional
[19] = tested on: Human alphaherpesvirus 1; assay: Antiviral activity against HSV1 KOS ATCC VR1493 infected in human iPSC cells assessed as reduction in expression of DNA polymerase gene at 10 uM measured 24 hrs post infection by RT-qPCR analysis; type: functional, organism-based
Summary of the method: (§2)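 iPSC-neurons infected with HSV-1 (MOI 0.3) and treated with 10 μM at 2 hpi. RT-qPCR of ICP4 and viral DNA polymerase transcripts at 24 hpi.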

[20] = tested on: Human alphaherpesvirus 1; assay: Induction of sodium butyrate-induced reactivation of HSV1 KOS ATCC VR1493 infected in human iPSC cells assessed as reduction in EGFP/RFP-positive cells at 10 uM measured after 5 days of withdrawal in presence of IFN-alpha by flow cytometric analysis relative to 5BVdU/[…]-treated cells; type: functional, organism-based
[21] = tested on: Human alphaherpesvirus 1; assay: Induction of sodium butyrate-induced reactivation of HSV1 KOS ATCC VR1493 infected in human iPSC cells assessed as decrease in EGFP MFI at 10 uM measured after 5 days of withdrawal relative to 5BVdU/IFN-alpha-treated cells; type: functional
[22] = tested on: Human alphaherpesvirus 1; assay: Antiviral activity against HSV1 KOS ATCC VR1493 infected in human iPSC cells assessed as reduction in expression of ICP4 gene at 10 uM measured 24 hrs post infection by RT-qPCR analysis; type: functional, organism-based; summary of the method: as §2
[23] = tested on: Human alphaherpesvirus 1; assay: Antiviral activity against HSV1 KOS ATCC VR1493 infected in human iPSC cells assessed as reduction in expression of ICP4 gene at 50 uM measured 24 hrs post infection by RT-qPCR analysis; type: functional, organism-based
Summary of the method: (§3)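 Human iPSC-derived neurons were infected with engineered HSV-1 at MOI 0.3 and treated 2 hpi (DMSO vehicle). RNA was taken 24 hpi, and viral ICP4 and viral DNA polymerase transcripts were quantified by RT-qPCR relative to infected untreated cells.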

[24] = tested on: Human alphaherpesvirus 1; assay: Antiviral activity against HSV1 KOS ATCC VR1493 infected in human iPSC cells assessed as viral DNA replication at 50 uM measured 24 hrs post infection by FISH analysis; type: functional, organism-based
Summary of the method: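 iPSC-derived neurons were infected with engineered HSV-1 at MOI 0.3 and given drug 2 hpi. Viral DNA replication was scored by fluorescent in situ hybridization with an HSV-1 DNA probe, counting hybridizing signals.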

[25] = tested on: Human alphaherpesvirus 1; assay: Antiviral activity against HSV1 KOS ATCC VR1493 infected in African green monkey Vero cells assessed as viral titre at 50 uM treated at 2 hrs post infection measured 48 hrs post infection by […] relative to control; type: functional
[26] = tested on: Human alphaherpesvirus 1; assay: Antiviral activity against HSV1 KOS ATCC VR1493 infected in human iPSC cells assessed as reduction in expression of DNA polymerase gene at 50 uM measured 24 hrs post infection by RT-qPCR analysis; type: functional, organism-based; summary of the method: as §3
[27] = tested on: Human alphaherpesvirus 1; assay: Antiviral activity against HSV1 KOS ATCC VR1493 infected in human iPSC cells assessed as reduction in expression of ICP4 at 50 uM measured 24 hrs post infection by western blot analysis; type: functional, organism-based

O=C1N[C@@H]2C(=C[C@H](O)[C@@H](O)[C@H]2O)c2cc3c(c(O)c21)OCO3 [NARCICLASINE]
fold change (FC) [1]: 69
fold change (FC) [2]: 10.6
Activity [3]: Active
Activity [4]: Active
Activity [5]: Active

O=C1N[C@H]2[C@H](O)C[C@@H](O)C[C@@H]2c2cc3c(cc21)OCO3
Activity [2]: inactive
Activity [3]: inactive
Activity [5]: inactive

COC(=O)N[C@H]1C(=O)C[C@@H](O)C[C@@H]1c1ccc2c(c1)OCO2
Activity [2]: inactive
Activity [3]: inactive
Activity [5]: inactive

O=C1N[C@H]2[C@H](O)[C@H](O)[C@@H](O)C[C@@H]2c2cc3c(cc21)OCO3
fold change (FC) [6]: 2.5
fold change (FC) [7]: 2.1
Activity [8]: Non-toxic
pEC50 [9]: 6.82
Activity [10]: Non-toxic
fold change (FC) [1]: 28
fold change (FC) [11]: >1800
Activity [12]: Active
fold change (FC) [13]: 220
pEC50 [14]: 7.00
Activity [15]: Active
Activity [16]: Active
Activity [17]: Active
fold change (FC) [2]: 19.6
Activity [3]: Active
fold change (FC) [18]: 2.9
Activity [4]: Active
Activity [19]: Active
Activity [20]: Active
fold change (FC) [21]: 1.6
Activity [5]: Active
Activity [22]: Active

Nc1nc2c(ncn2COCCO)c(=O)[nH]1 [ACYCLOVIR]
Activity [8]: Non-toxic
Activity [23]: Active
Activity [24]: Active
Activity [25]: 33.3 PFU/ml
Activity [10]: Non-toxic
Activity [26]: Active
Activity [27]: Active
pEC50 [14]: 7.15

O=C1N[C@H]2[C@H](O)[C@@H](O)[C@@H](O)C[C@@H]2c2cc3c(cc21)OCO3
Activity [2]: inactive
Activity [3]: inactive
Activity [5]: inactive

O=C1N[C@H]2[C@H](O)[C@H](O)[C@@H](O)[C@H](O)[C@@H]2c2cc3c(c(O)c21)OCO3 [PANCRATISTATIN]
fold change (FC) [1]: 62
fold change (FC) [2]: 8.3
Activity [3]: Active
Activity [4]: Active
Activity [5]: Active

Reference: ChEMBL document CHEMBL3774324, “iPSC Neuronal Assay Identifies Amaryllidaceae Pharmacophore with Multiple Effects against Herpesvirus Infections” (ACS Med Chem Lett, 2016)
